Measured values reported in paper PMC3428507 (Journal of molecular biology, 2012).
Blank lines part the entries; values can stand above or below the molecule they belong to.

What was measured:
H3 (1-42) = assay: 15N-labeled H3; assay type: binding, human; settings: 80 μM 15N-H3, 2 equivalents unlabeled Pf1 PHD1; 20 mM Tris-d11 pH 6.0, 50 mM NaCl, 10 μM ZnSO4, 15 mM DTT, 25 °C
[1] = tested on: Pf1 PHD1/MBD (residues 48–241); assay: NMR of 15N-labeled Pf1 PHD1/MBD with MRG15 proteins; assay type: binding, human
Pf1 PHD1 = Pf1 PHD1 (Homo sapiens, UniProt Q96QT6); assay: NMR of mixture of 15N-MRG15 CD and 15N-Pf1 PHD1; assay type: binding; settings: 1:1 mixture, absence of histone targets
Method in brief: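 Both proteins were recombinant, expressed in E. coli BL21(DE3) and uniformly 15N-labelled by growth in M9 minimal medium with 15N-ammonium sulfate. They were purified by affinity resin, TEV cleavage and reversed-phase HPLC, then lyophilized; labelling was confirmed by ESI-MS. Pf1 PHD1 was refolded in 6 M Gdn-HCl with 50 mM DTT (42 °C, 5 h), given ZnSO4, and gel-filtered. Concentrations were measured spectrophotometrically.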

[2] = tested on: Pf1 PHD1 (residues 48–116); assay: NMR of 15N-labeled Pf1 PHD1 with full-length MRG15 and Pf1 MBD; assay type: binding, human; settings: 1:1 mixture with full-length MRG15; pH 7.5, 25 °C

B1: PHD1: human Pf1 PHD1 domain (residues 48–116) (protein)
chain: RRSGRATNHDSCDSCKEGGDLLCCDHCPAAFHLQCCNPPLSEEMLPPGEWMCHRCTVRRKKREQKKELG
modifications: left off: GST, end not stated, cleaved
perturbation of H3 (1-42) resonances (H3 (1-42)): The amide resonances of Thr3 and Lys4 were broadened beyond detection upon PHD1 addition while that of Thr6 was significantly broadened

direct interaction of MRG15 CD and Pf1 PHD1 (Pf1 PHD1): largely unperturbed
B2: MRG15 CD: MRG15 CD (residues 1–90) (protein)
chain: MAPKQDPKPKFQEGERVLCFHGPLLYEAKCVKVAIKDKQVKYFIHYSGWNKNWDEWVPESRVLKYVDTNLQKQRELQKANQEQYAEGKMR
modifications: left off: His6, N-terminal, cleaved
involvement of MRG15 CD in PHD1 interactions ([1]; 1D 1H NMR of Pf1 PHD1/MBD-MRG15 complex (Supp. Fig. S4)): appeared to be not involved in PHD1 interactions

B3: full-length MRG15: full-length MRG15 (residues 1–323) (protein)
chain: MAPKQDPKPKFQEGERVLCFHGPLLYEAKCVKVAIKDKQVKYFIHYSGWNKNWDEWVPESRVLKYVDTNLQKQRELQKANQEQYAEGKMRGAAPGKKTSGLQQKNVEVKTKKNKQKTPGNGDGGSTSETPQPPRKKRARVDPTVENEETFMNRVEVKVKIPEELKPWLVDDWDLITRQKQLFYLPAKKNVDSILEDYANYKKSRGNTDNKEYAVNEVVAGIKEYFNVMLGTQLLYKFERPQYAEILADHPDAPMSQVYGAPHLLRLFVRIGAMLAYTPLDEKSLALLLNYLHDFLKYLAKNSATLFSASDYEVAPPEYHRKAV
modifications: left off: His tag (from the vector pMCSG7), end not stated, state not stated
effect on 15N-Pf1 PHD1/MBD spectrum ([1]; equimolar, 20 mM Tris pH 7.5, 50 mM NaCl, 10 μM ZnSO4, 15 mM DTT, 0.2% NaN3, 25 °C): disappearance of most of the resonances belonging to the PHD1 domain
effect on 15N-PHD1 spectrum without Pf1 MBD [2]: little or no perturbations compared to the apo-PHD1
